PP1 inh – PP1-alpha phosphatase inhibitors, primary screen, counter-screen for PP5 inhibitor project, biochemical, fluorescence, OMFP substrate, single point; purified PP1alpha; actives 0.9% (n = 320,000); inhibition, % at 6.7 µM; Serine/threonine-protein phosphatase PP1-alpha catalytic subunit (Homo sapiens), P62136;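 active = inhibition above the mean inhibition of all tested compounds plus 3 SD, computed separately for each screening campaign, cut at about 15% in these data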
GSTO1 inh – inhibitors of recombinant GSTO1, primary screen, counter-screen for RBBP9 inhibitor project, biochemical, fluorescence polarization. activity-based probe fluorescence polarization. inhibition, % at 5.96 µM. actives 1.1% (n = 300,000). AID 1974, 2009;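 active = inhibition above the campaign mean inhibition plus 3 SD, cut at about 35% in these data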;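 also: 0% = GSTO1-1 with DMSO and 100% = wells lacking GSTO1-1 enzyme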
Target sequence (P78417 whole entry, looked up): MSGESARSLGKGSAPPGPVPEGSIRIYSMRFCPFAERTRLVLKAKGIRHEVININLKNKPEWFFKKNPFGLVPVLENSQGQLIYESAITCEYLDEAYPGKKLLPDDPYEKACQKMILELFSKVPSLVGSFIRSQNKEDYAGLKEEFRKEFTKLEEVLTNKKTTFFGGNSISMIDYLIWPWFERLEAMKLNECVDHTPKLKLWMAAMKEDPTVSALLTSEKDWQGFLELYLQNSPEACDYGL
Apaf1 inhib – inhibitors of human Apaf-1 apoptosome, primary screen, biochemical, DEVD-Rh110 fluorescence, uHTS | actives 0.71% (n = 330,000) | inhibition, % at 20 µM | Apoptotic protease-activating factor 1 (Homo sapiens), O14727 | reconstituted apoptosome caspase-3 activity | AID 489030, 2010; active = inhibition of at least 40% at 20 µM;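 also: plate controls were DMSO wells for no effect and DEVD-CHO caspase inhibitor wells for full effect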
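System: reconstituted apoptosome with Apaf-1, cytochrome c, caspase-9, procaspase-3, dATP; Signal: Rh110 fluorescence intensity; Schedule: 30 min compound preincubation, 50 min activation, room temperature; Reagent: cytochrome c trigger plus (Z-DEVD)2-Rh110 caspase-3 substrate.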
PP5 primary – PP5 phosphatase inhibitors, primary screen, biochemical, fluorescence; Serine/threonine-protein phosphatase 5 (Homo sapiens), P53041; purified PP5c, OMFP substrate fluorescence; inhibition, % at 6.7 µM; actives 0.18% (n = 320,000); AID 1987, 2009;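 active = inhibition above the campaign's mean inhibition across all tested compounds plus 3 SD, cut at about 9.5% in these data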;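 also: 0% = DMSO only and 100% = 100 µM cantharidin control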
TDP2 inh – human TDP2 enzyme inhibitors, primary screen, biochemical, epi absorbance, recombinant enzyme | Tyrosyl-DNA phosphodiesterase 2 (Homo sapiens), O95551 | T5PNP hydrolysis, p-nitrophenol absorbance 415 nm | inhibition, % at 12.8 µM | actives 0.34% (n = 370,000) | AID 720702, 2013;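 active = inhibition above the mean of all tested compounds plus 3 SD, set per campaign, cut at about 25% in these data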;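 also: 0% = DMSO with enzyme and 100% = buffer with substrate but no TDP2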
Target sequence (O95551 whole entry, looked up): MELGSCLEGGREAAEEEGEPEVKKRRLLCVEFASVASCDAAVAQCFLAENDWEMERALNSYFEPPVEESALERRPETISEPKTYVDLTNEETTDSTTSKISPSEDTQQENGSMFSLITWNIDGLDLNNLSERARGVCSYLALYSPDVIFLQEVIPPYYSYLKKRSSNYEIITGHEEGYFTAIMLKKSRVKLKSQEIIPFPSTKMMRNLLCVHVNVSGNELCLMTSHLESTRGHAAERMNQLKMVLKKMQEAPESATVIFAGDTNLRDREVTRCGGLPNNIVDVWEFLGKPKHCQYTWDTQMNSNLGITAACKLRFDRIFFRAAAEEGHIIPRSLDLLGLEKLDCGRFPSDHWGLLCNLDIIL
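Test system: Human TDP2 enzyme | Reagent: 5 mM T5PNP | Compound dosing: 12.8 µM single point, 1% DMSO | Incubation: Enzyme reaction with compound for 2 h at 37 °C | Technique: p-Nitrophenol epi absorbance | Read-out: % inhibition relative to enzyme-containing and enzyme-free wells | Benchmarks: High control without enzyme, low control DMSO plus TDP2 | Replicates: Singlicate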
TDP2 inh conf – human TDP2 enzyme inhibitors, retest, confirmation, biochemical, epi absorbance, recombinant enzyme | actives 22% (n = 1,100) | AID 743263, 2014 | shares compounds with TDP2 inh | inhibition, % at 12.8 µM | absorbance read-out; in the data active = inhibition above about 25%;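 also: 0% = vehicle with enzyme and 100% = no enzyme buffer only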
* = called active by the depositor. Sampled rows, rich in hits. Any-hit rate of the full collection: about 2.1%.

Screening COc1ccc(Oc2c(Br)cnn(Cc3cccc4ccccc34)c2=O)cc1 returned TDP2 inh 3.
Screening O=C(Nc1ccc(N2CCOCC2)c2nonc12)C1CCCC1 returned PP1 inh -2, GSTO1 inh 4, Apaf1 inhib 21, PP5 primary -1 and TDP2 inh 7.
Oc1cc(Nc2cccnc2)cc2cccnc12 was read as Apaf1 inhib 3 and TDP2 inh -9.
`CCc1nnc(N/N=C/c2c(Cl)cccc2Cl)n1N` gave PP1 inh 2, GSTO1 inh 16, Apaf1 inhib -13, PP5 primary 0, TDP2 inh 60* and TDP2 inh conf 11.
Screening O=C(CSCc1cc(=O)[nH][nH]1)Nc1ccc(F)cc1 returned PP1 inh 0, GSTO1 inh 7, Apaf1 inhib 13, PP5 primary 2 and TDP2 inh 3.
CCCn1nc([N+](=O)[O-])c(C(C#N)c2nc3ccccc3o2)c(Cl)c1=O (centres undefined) was read as PP1 inh 9, GSTO1 inh -14, Apaf1 inhib 24, PP5 primary 4 and TDP2 inh 11.
Screening CCC1CCCCN1C(=O)CNCC1CCCO1 (centres undefined) returned PP1 inh 2, GSTO1 inh 4, Apaf1 inhib -34, PP5 primary 0, TDP2 inh 33* and TDP2 inh conf 7.
For O=C(NC(=O)c1ccccc1O)c1ccc2c(c1)CCO2 the results were PP1 inh -1, GSTO1 inh 4, Apaf1 inhib -2, PP5 primary 2, TDP2 inh 25* and TDP2 inh conf 2.
Screening O=C1C(Nc2ccc(O)cc2)=C/C(=N/S(=O)(=O)c2cccs2)c2ccccc21 returned TDP2 inh 78* and TDP2 inh conf 78*.
CN1C2CCC1CC(N(CCc1ccccc1)C(=O)c1ccc(Cl)cc1)C2 (centres undefined) was read as PP1 inh 1, GSTO1 inh 0, Apaf1 inhib 3, PP5 primary 1, TDP2 inh 28* and TDP2 inh conf 7.
COc1cccc(OCc2cc(C(=O)NC3CCOCC3)no2)c1 was read as PP1 inh -5, GSTO1 inh 7, Apaf1 inhib -8, PP5 primary 1 and TDP2 inh 7.
For O=C(CN1C(=O)NC(c2ccccc2)(c2ccccc2)C1=O)Nc1ccc(N2CCOCC2)cc1 the results were Apaf1 inhib 6 and TDP2 inh -2.
Screening COc1ccc(-c2nn(CCC(=O)O)cc2CCC(=O)O)cc1 returned PP1 inh 1, GSTO1 inh -2, Apaf1 inhib 2, PP5 primary 2 and TDP2 inh -4.
For CCCCn1c(N)c(N(CC(C)C)C(=O)c2cccc(OCc3ccccc3)c2)c(=O)[nH]c1=O the results were PP1 inh 2, GSTO1 inh -3, Apaf1 inhib 13, PP5 primary 4, TDP2 inh 25* and TDP2 inh conf -4.
`O=C(CN1CCCCC1)Nc1cccc(Oc2ccccc2)c1` gave PP1 inh -3, GSTO1 inh 3, Apaf1 inhib 17, PP5 primary -1 and TDP2 inh -8.
Screening Cc1cc(NC2=CC(=O)C(=O)c3ccccc32)no1 returned TDP2 inh 29* and TDP2 inh conf 69*.
COC(=O)C1=CC(=O)N2CCN=C2S1 was read as TDP2 inh -1.
O=C(NCC(c1ccccc1)c1ccccc1)[C@H](Cc1c[nH]c2ccccc12)NC1(C(=O)NC2CCCCC2)CCCC1 was read as TDP2 inh 2.
CCOc1ccc2[nH]c3nc(SCC(=O)OC(C)C)nnc3c2c1 was read as PP1 inh -3, GSTO1 inh 0, Apaf1 inhib -6, PP5 primary 0, TDP2 inh 25* and TDP2 inh conf 4.
N#CCC(=O)N/N=C/c1ccc(OCc2ccccc2)cc1 was read as PP1 inh -1, GSTO1 inh -11, Apaf1 inhib 5, PP5 primary 1 and TDP2 inh -4.
Screening CCN1CCN(C(C)C(=O)NC2CCCCC2)CC1 (centres undefined) returned PP1 inh 2, GSTO1 inh 1, Apaf1 inhib 7, PP5 primary 0, TDP2 inh 27* and TDP2 inh conf 8.
Cc1cc(S(=O)(=O)NC(=O)[C@H]2O[C@@H](n3ccc(=O)[nH]c3=O)[C@H](O)[C@@H]2O)ccc1Br was read as TDP2 inh 8.
COC(=O)c1cnn(-c2ccc(Cl)cc2)c1/C=N/NC(=S)Nc1ccccc1 was read as TDP2 inh 1.
`Cc1nnc(SCc2ccccc2)n(N)c1=O` gave PP1 inh 1, GSTO1 inh 3, Apaf1 inhib -6, PP5 primary -1, TDP2 inh 58* and TDP2 inh conf -4.
Screening CC(=O)Nc1cccc(-c2ccnc3c2CC(C)(C(=O)NCc2ccncc2)O3)c1 (centres undefined) returned TDP2 inh -16.
COC(=O)[C@]12C[C@H](CC(=O)N3CCN(C(=O)C4CC4)CC3)C(=O)N(Cc3ccco3)C1=C[C@H](C(C)(C)C)O[C@@H]2C was read as TDP2 inh -13.
Screening O=C(O)CCCCCCCCCCP(=O)(c1ccccc1)c1ccccc1 returned PP1 inh 1, GSTO1 inh 1, Apaf1 inhib 7, PP5 primary -1 and TDP2 inh -11.
`O=C(CNC(=O)c1ccc([N+](=O)[O-])cc1)N/N=C/c1c[nH]c2ccccc12` gave PP1 inh -3, GSTO1 inh 4, Apaf1 inhib 1, PP5 primary 3, TDP2 inh 27* and TDP2 inh conf 3.
`COc1ccc(CN2CCCC(C(=O)N3CCCC3)C2)c(OC)c1` (centres undefined) gave PP1 inh -2, GSTO1 inh -1, Apaf1 inhib 1, PP5 primary 0, TDP2 inh 31* and TDP2 inh conf 6.
`COc1cc(C(=O)N2CCN(C3CCCCC3)CC2)cc(OC)c1OC` gave PP1 inh 3, GSTO1 inh -3, Apaf1 inhib 2, PP5 primary 3, TDP2 inh 25* and TDP2 inh conf 6.
`CCCC(=O)NNC(=O)CCC(=O)Nc1ccccc1Cl` gave PP1 inh 6, GSTO1 inh 1, Apaf1 inhib -3, PP5 primary 2 and TDP2 inh -9.
Screening Cc1ccc(-c2nnc(SCC(=O)Nc3ccc4c(c3)OCCO4)n2-c2ccc(C)cc2)cc1 returned TDP2 inh -4.
